{"data": "Experimental data from different studies", "action": "inhibitor", "MET M1250T": "Hepatocyte growth factor receptor (MET, Homo sapiens, UniProt P08581, M1250T)", "MET": "Hepatocyte growth factor receptor (MET, Homo sapiens, UniProt P08581)", "note": "Protocols differ between the studies behind these lines."}
{"SMILES": "CC/C(=N\\NC(=O)NCc1cccc(O)c1)c1ccc(O)c(C)c1O", "target": "MET M1250T", "test": "enzyme activity", "conditions": "0.1 µM", "inhibition [%]": -0.2}
{"SMILES": "CNc1cc(Oc2cc(C(=O)Nc3cc(N4CCN(C)CC4)cc(C(F)(F)F)c3)ccc2C)ncn1", "target": "MET", "test": "target engagement in cells, chemoproteomics", "system": "Huh-7", "conditions": "1 µM", "inhibition [%]": -18.4}
{"SMILES": "CS(=O)(=O)Nc1cccc(-c2csc(NC(=O)CSc3nc4nccnc4c(=O)n3CCc3ccccc3)n2)c1", "target": "MET", "test": "enzyme activity", "conditions": "10 µM", "inhibition [%]": 1}
{"SMILES": "C=CC(=O)Nc1cc(Nc2nccc(Nc3cc(Cl)c(F)cc3C(C)(C)O)n2)c(OC)cc1N1CC[C@@H](N(C)C)C1", "target": "MET", "test": "enzyme activity", "conditions": "1 µM", "inhibition [%]": 30}
{"SMILES": "CN(C)C1CCN(CC#Cc2nn(C3CCCC3)c3nc(NCc4ccccc4)ncc23)C1 (stereo not shown)", "target": "MET", "test": "enzyme activity, FRET", "conditions": "0.1 µM", "inhibition [%]": 6}
{"SMILES": "COc1cc2ncnc(Nc3ccc(Oc4ccccc4)cc3C)c2cc1OC", "target": "MET", "test": "enzyme activity", "conditions": "1 µM", "inhibition [%]": -1}
{"SMILES": "CNC(=O)c1cc(Oc2ccc(NC(=O)Nc3ccc(Cl)c(C(F)(F)F)c3)cc2)ccn1", "target": "MET", "test": "enzyme activity", "conditions": "10 µM", "inhibition [%]": -13}
{"SMILES": "CN1CC(Oc2cnc(C#N)cc2-c2ccn3nc(NC(=O)C4CC4)cc3c2)C1", "target": "MET", "test": "enzyme activity", "conditions": "1 µM", "inhibition [%]": -19}
{"SMILES": "COc1cc2ncnc(Nc3ccc(Oc4ccccc4)c(C)c3C)c2cc1OC", "target": "MET", "test": "enzyme activity", "conditions": "1 µM", "inhibition [%]": 8}
{"SMILES": "CNC(=O)c1cc2c(Oc3ccc(NC(=O)C4(C(=O)Nc5ccc(F)cc5)CC4)cc3)ccnc2cc1OC", "target": "MET M1250T", "test": "enzyme activity, radiometric", "conditions": "1 µM", "inhibition [%]": 99}
